“Also recorded” adds a separate entry of the source.
Assays:
[1] = system: lung carcinoma xenografts; conditions: cited from earlier work
[2] = system: subcutaneous human tumor xenografts; conditions: oral administration; lung, prostate, pancreatic, glioma, colon, breast; cited from earlier work
prostate carcinoma cells = conditions: in vitro; cited from earlier work
[3] = molecular target: FAK Tyr-397 phosphorylation (pY397 FAK) (Mus musculus, UniProt P34152); test: Immunoblotting of tumor FAK Tyr-397 phosphorylation in 4T1 tumors; type: in vivo, Balb/c mice
Chain of FAK Tyr-397 phosphorylation (pY397 FAK) (P34152 whole entry): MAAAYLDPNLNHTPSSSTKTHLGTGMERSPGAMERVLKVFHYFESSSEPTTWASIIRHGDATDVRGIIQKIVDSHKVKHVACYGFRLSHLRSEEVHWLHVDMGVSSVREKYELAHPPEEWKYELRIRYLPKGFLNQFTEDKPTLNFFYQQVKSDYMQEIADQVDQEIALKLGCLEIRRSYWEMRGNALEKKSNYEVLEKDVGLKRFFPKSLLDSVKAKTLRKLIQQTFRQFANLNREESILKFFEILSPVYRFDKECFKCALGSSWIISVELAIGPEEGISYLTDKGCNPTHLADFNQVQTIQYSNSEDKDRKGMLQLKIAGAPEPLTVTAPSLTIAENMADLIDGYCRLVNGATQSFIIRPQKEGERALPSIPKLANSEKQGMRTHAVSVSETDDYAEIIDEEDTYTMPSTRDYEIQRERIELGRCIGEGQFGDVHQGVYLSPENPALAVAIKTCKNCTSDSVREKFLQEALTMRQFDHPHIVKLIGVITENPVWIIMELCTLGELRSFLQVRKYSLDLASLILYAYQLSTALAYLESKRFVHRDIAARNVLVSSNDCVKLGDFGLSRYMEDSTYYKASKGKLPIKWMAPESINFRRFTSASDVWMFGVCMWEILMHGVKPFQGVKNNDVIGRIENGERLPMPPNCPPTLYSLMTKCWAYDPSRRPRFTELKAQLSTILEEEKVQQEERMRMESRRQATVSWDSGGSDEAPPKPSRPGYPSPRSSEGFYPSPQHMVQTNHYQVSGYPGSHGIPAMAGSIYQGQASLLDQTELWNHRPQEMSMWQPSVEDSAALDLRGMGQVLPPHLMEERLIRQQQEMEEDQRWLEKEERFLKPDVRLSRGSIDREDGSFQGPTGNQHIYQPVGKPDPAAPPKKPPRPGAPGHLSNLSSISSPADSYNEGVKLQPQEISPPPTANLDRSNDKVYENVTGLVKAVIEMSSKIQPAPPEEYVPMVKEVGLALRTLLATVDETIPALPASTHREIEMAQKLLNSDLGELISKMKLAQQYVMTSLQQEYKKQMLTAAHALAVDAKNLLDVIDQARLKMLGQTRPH

[4] = system: TNFα-stimulated IL-6 production in 4T1 cells; test: IL-6 ELISA of TNFα-stimulated 4T1 cells; type: cell-based, murine; conditions: 0.25 to 1.0 µM, TNFα 10 ng/ml, 24 h
[5] = system: suspended MDA-MB-231 cells; test: Apoptosis assay; type: cell-based, human; conditions: concentrations up to 10 µM, within 6 h
Method in brief: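 Suspended MDA-MB-231 cells exposed to test compound or DMSO for 1 h or 6 h, then stained with FITC-annexin V for 30 min and analysed by flow cytometry within 1 h. Quadrant gates were set from autofluorescence (negative) and staurosporine 1 µM (positive) controls. Apoptosis is the percent of annexin V-positive cells.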

cell motility = conditions: 0.1 to 1.0 µM; cited from earlier work
[6] = system: carcinoma cells in three-dimensional culture; conditions: 0.1 µM; cited from earlier work
[7] = system: MDA-MB-231 cells in lungs; test: Experimental metastasis assay; type: in vivo, nude mice; conditions: 150 mg/kg p.o. pre-administered, 1 and 6 h after cell injection
[8] = PND-1186 levels in tumor samples by HPLC and mass spectroscopy; type: in vivo, Balb/c mice; conditions: for maximal PND-1186 in tumors / time to maximal PND-1186 in tumors: subcutaneous 4T1 tumors
pY118 paxillin = test: Immunoblotting of pY118 paxillin in orthotopic 4T1 tumors; type: in vivo, Balb/c mice; conditions: 0.5 mg/ml ad libitum
[9] = system: adherent cell proliferation; conditions: 1.0 µM; cited from earlier work
Src activity = conditions: adherent or suspended 4T1 cells; cited from earlier work
4T1 lung metastases = test: Spontaneous 4T1 breast to lung metastasis; type: in vivo, Balb/c mice; conditions: 150 mg/kg p.o. b.i.d. for 15 days
[10] = system: tumor-associated splenomegaly; test: Spleen weight in 4T1 tumor-bearing mice; type: in vivo, Balb/c mice
[11] = system: 4T1 tumor blood vessels (CD31); test: Anti-CD31 staining of 4T1 orthotopic tumors; type: in vivo, Balb/c mice; conditions: 150 mg/kg p.o. b.i.d.
[12] = Body weight and toxicity in mouse studies; type: in vivo
[13] = system: p130Cas Tyr-410 phosphorylation (pY410Cas); test: Immunoblotting of tumor p130Cas Tyr-410 phosphorylation in 4T1 tumors; type: in vivo, Balb/c mice
Water solubility = type: physicochemical
[14] = system: MDA-MB-231 orthotopic tumors; test: Orthotopic MDA-MB-231 tumor growth; type: in vivo, SCID mice; conditions: 0.5 mg/ml ad libitum, Day 27 (15 days of administration)
[15] = molecular target: FAK pY397 phosphorylation (Homo sapiens, UniProt Q05397); test: Immunoblotting of FAK pY397 in MDA-MB-231 tumors; type: in vivo; conditions: 0.5 mg/ml ad libitum
Chain of FAK pY397 phosphorylation (Q05397 whole entry): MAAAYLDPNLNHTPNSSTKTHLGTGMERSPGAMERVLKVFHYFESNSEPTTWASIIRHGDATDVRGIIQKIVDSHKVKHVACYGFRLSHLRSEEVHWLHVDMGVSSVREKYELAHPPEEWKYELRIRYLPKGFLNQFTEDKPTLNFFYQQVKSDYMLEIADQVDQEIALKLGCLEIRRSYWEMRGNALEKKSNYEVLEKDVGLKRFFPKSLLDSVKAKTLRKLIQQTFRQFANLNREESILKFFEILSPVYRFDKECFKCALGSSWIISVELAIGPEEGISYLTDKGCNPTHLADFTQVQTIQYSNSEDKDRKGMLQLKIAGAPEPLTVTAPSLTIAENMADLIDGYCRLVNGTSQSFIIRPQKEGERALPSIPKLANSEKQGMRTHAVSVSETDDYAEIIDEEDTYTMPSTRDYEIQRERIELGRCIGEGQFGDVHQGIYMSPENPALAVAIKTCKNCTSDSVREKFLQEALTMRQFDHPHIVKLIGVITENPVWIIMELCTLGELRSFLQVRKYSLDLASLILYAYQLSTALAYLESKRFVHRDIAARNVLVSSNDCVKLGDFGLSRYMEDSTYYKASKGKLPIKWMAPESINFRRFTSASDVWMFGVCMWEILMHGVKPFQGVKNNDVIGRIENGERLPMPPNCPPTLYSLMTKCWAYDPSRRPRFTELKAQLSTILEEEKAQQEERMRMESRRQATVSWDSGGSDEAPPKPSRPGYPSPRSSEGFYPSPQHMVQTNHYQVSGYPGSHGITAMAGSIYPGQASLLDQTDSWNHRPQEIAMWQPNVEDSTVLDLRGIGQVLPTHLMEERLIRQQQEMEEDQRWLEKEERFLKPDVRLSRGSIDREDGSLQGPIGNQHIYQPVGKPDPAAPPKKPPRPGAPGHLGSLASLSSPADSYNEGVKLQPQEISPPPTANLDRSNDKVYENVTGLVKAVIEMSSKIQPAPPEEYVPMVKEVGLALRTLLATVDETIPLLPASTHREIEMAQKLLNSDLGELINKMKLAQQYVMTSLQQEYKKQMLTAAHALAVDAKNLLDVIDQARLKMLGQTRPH
Method in brief: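 From day 12 (palpable tumors), mice drank 5% sucrose or 0.5 mg/ml compound in 5% sucrose ad libitum. Tumor growth was followed to Day 70; final tumors were weighed and lysed for immunoblot of the FAK pY397 to total FAK ratio (n=11 control, 13 treated).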

Pharmacokinetic = type: in vivo, Balb/c mice; conditions: plasma; for Cmax: mice
[16] = system: 4T1 orthotopic breast carcinoma tumors; test: Orthotopic 4T1 breast carcinoma tumor growth; type: in vivo, Balb/c mice
glioma tumor = conditions: mice; cited from earlier work
[17] = 0.5 mg/ml ad libitum, orthotopic 4T1 tumors

CN(c1ncccc1CNc1nc(Nc2ccc3c(c2)CC(=O)N3)ncc1C(F)(F)F)S(C)(=O)=O [PF-562,271]
tumor microvessel density [1]: reduced tumor microvessel density | growth of subcutaneous human tumor xenografts [2]: reduces the growth

CS(=O)(=O)c1cccc(CNc2nc(Nc3ccc4c(c3)CCC(=O)N4)ncc2C(F)(F)F)c1 [PF-573,228]
prostate carcinoma cell motility (prostate carcinoma cells): prevented prostate carcinoma cell motility in vitro

CNC(=O)c1ccccc1Nc1cc(Nc2ccc(N3CCOCC3)cc2OC)ncc1C(F)(F)F [PND-1186]
FAK pY397 phosphorylation in primary 4T1 tumors [3, 17]: sufficient to inhibit | tumor FAK pY397 phosphorylation at 12 h ([3]; 30 mg/kg single i.p., subcutaneous 4T1 tumors, 12 h): not significantly inhibited | IL-6 release [4]: inhibited IL-6 release in a dose-dependent manner | MDA-MB-231 apoptosis by annexin V binding [5]: did not promote MDA-MB-231 apoptosis | cell motility (cell motility): prevents cell motility in a dose-dependent fashion | carcinoma cell apoptosis under three-dimensional culture conditions [6]: selectively promotes carcinoma cell apoptosis | accumulation of tumor cells in the lungs [7]: significantly inhibited the accumulation of tumor cells in the lungs | maximal PND-1186 in tumors ([8]; 30 mg/kg single i.p.): 0.75 µg/g | time to maximal PND-1186 in tumors ([8]; 30 mg/kg single i.p.): ≤ 1 h | maximal PND-1186 in tumors ([8]; 100 mg/kg single i.p.): 16.1 µg/g | time to maximal PND-1186 in tumors ([8]; 100 mg/kg single i.p.): ≤ 1 h | concentration at 7 days ([8]; Balb/c, mouse, tumor, oral, 0.5 mg/ml): 522 ng/g | pY118 paxillin phosphorylation in tumors (pY118 paxillin): inhibited | adherent cell proliferation [9]: limited inhibitory effects on adherent cell proliferation | Src activity (Src activity): does not inhibit Src activity | mice with high lung metastatic burden (4T1 lung metastases): no mice with a high metastatic burden | spleen size ([10]; 0.5 mg/ml ad libitum): of normal size | spleen appearance ([10]; 150 mg/kg p.o. b.i.d.): healthy and indistinguishable from non-treated, non-tumor bearing mice | spleen weight, vehicle-treated over PND-1186-treated mice ([10]; 150 mg/kg p.o. b.i.d.): > 2 fold | vascular differences by anti-CD31 staining [11]: no major vascular differences | toxicity or weight loss ([12]; 0.5 mg/ml ad libitum administration): no signs of toxicity or weight loss; also recorded: without toxicity or weight loss | effect on total body weight ([12]; 150 mg/kg p.o. b.i.d., 4T1 tumor-bearing Balb/c mice): without affects on total body weight | p130Cas pY410 phosphorylation in primary 4T1 tumors [13, 17]: sufficient to inhibit | p130Cas Tyr-410 phosphorylation (pY410Cas) in tumors ([13]; 100 mg/kg single i.p., subcutaneous 4T1 tumors, by 3 h): significantly reduced | solubility (Water solubility): > 20 mg/mL | tumor size by caliper measurements versus control [14]: control tumors were significantly larger | FAK pY397 phosphorylation in MDA-MB-231 tumors [15]: significantly reduce | Cmax (Pharmacokinetic; 30 mg/kg i.p.): 34.8 µM | bioavailability (Pharmacokinetic; Balb/c, mouse, ip, 30 mg/kg): 31.1% | bioavailability (Pharmacokinetic; Balb/c, mouse, ip, 100 mg/kg): 42.2% | Cmax (Pharmacokinetic; Balb/c, mouse, ip, 100 mg/kg, CMAX, 100 mg/kg i.p.): 117 µM | concentration at 7 days (Pharmacokinetic; Balb/c, mouse, oral, 0.5 mg/ml): 1.2 µM | bioavailability (Pharmacokinetic; Balb/c, mouse, po, 150 mg/kg): 14.8% | tumor size by caliper measurements versus control ([16]; 0.5 mg/ml ad libitum, Day 13): tumor size was significantly different | reduction of final tumor volume compared to vehicle control ([16]; 150 mg/kg p.o. b.i.d., 16 days): 3 fold | tumor volume compared to vehicle control ([16]; 150 mg/kg p.o. b.i.d., Day 7): significantly reduced tumor volume

CNC(=O)c1ccccc1Nc1nc(Nc2ccc(N3CCOCC3)cc2OC)ncc1Cl [TAE-226]
glioma tumor growth (glioma tumor): can prevent glioma tumor growth in mice
